In PubChem BioAssay:
The source made the active and inactive calls.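 The calls were made as follows: active = growth inhibition above a set limit, 3 SD over mean compound inhibition, in both replicates (cut at about 43% in these data); inconclusive = above the limit in only one replicate; inactive = at or below the limit in both replicates.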

Test: Restrictive medium S. cerevisiae growth inhibition, OD615, pilot screen of yeast lifespan reduction project, restrictive growth control (AID 706);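 also: modified DeaD lifespan yeast strain shifted to restrictive glucose medium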
Conditions: OD615, 48 h, at 10 µM, hits give high values
In short: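 Material: modified S. cerevisiae; buffer or medium: CSMM-D glucose medium; doses: one concentration, 10 µM final, 0.25% DMSO; incubation: 48 h compound exposure at 30 °C; detection: optical density at 615 nm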
For Cc1nnc2n(-c3ccc(Cl)cc3)c(=O)c3c4c(sc3n12)CN(C)CC4, the growth inhibition was -10.1% (inactive). In the case of O=c1oc2c3c4c(cc2s1)CCCN4CCC3, the growth inhibition was -7.54% (inactive). In the case of Cc1cc(C)n2nc(SCc3nc4ccccc4[nH]3)nc2n1, the growth inhibition was 15.5% (inactive). For Cc1cc(C)cc(N(CC(=O)Nc2cccc(C)n2)S(=O)(=O)c2c(C)noc2C)c1, the growth inhibition was -11.5% (inactive). With COc1cccc(C2C3=C(N=C4SCC(=O)N42)c2ccccc2CC3)c1OC (stereo not given) the growth inhibition was -9.8% (inactive). In the case of O=C(Cn1nc(Cc2ccncc2)c2ccccc2c1=O)N1CCN(C(=O)c2ccco2)CC1, the growth inhibition was 9.88% (inactive). For O=C(Nc1c(C(=O)NCc2ccco2)cnn1-c1ccccc1)c1ccc(F)cc1, the growth inhibition was 13.1% (inactive). In the case of Cc1nc2ccc(S(=O)(=O)NC(C(=O)Nc3nccs3)C(C)C)cc2s1 (stereo not given), the growth inhibition was 2.78% (inactive). In the case of Cn1nnnc1SCC(=O)N1CCN(c2ccccc2)CC1, the growth inhibition was -1.68% (inactive). For COc1cc2c(cc1OC)-c1nnc(C)n1C1(CCCC1)C2, the growth inhibition was -16% (inactive). In the case of CS(=O)(=O)N(Cc1ccco1)CC(O)Cn1c2ccccc2c2ccccc21 (stereo not given), the growth inhibition was -1.61% (inactive). With COc1cccc(C2=NOC(C(=O)N3CCc4ccccc4C3)C2)c1 (stereo not given) the growth inhibition was 4.4% (inactive). In the case of O=C(CC1Oc2ccccc2NC1=O)NCCCN1CCOCC1 (stereo not given), the growth inhibition was -1.36% (inactive). For CCOC(=O)N1CCN(C(=O)c2ccc(CS(=O)(=O)c3c(Cl)cccc3Cl)o2)CC1, the growth inhibition was -14% (inactive). With CCn1cc(SCC(=O)Nc2cc(C)on2)c2ccccc21 the growth inhibition was -7.99% (inactive). With COc1ccccc1N1CCN(C(=O)N2CCOCC2)CC1 the growth inhibition was -6.65% (inactive). With O=C(CSc1nnc2ccccn12)c1ccccc1 the growth inhibition was -10.6% (inactive). For CCOc1ccc(N(CC(=O)OC)S(=O)(=O)c2ccc(OC)c(OC)c2)cc1, the growth inhibition was -4.04% (inactive). With CCCCSc1nc(CCC)cc(=O)[nH]1 the growth inhibition was -14.4% (inactive). In the case of O=C(CN1CCN(Cc2ccccc2F)C1=O)NCc1cccnc1, the growth inhibition was 6.51% (inactive). For COc1ccc(OC)c(C(=O)c2ccc(C(=O)O)cc2)c1, the growth inhibition was -16.1% (inactive). For Cc1ccc(C)n1-n1c(C)nc2sc(-c3ccccc3)cc2c1=O, the growth inhibition was -27.4% (inactive). For CCn1c(C(=O)N2CCC(C(=O)N3CCN(c4ccccn4)CC3)CC2)cc2sccc21, the growth inhibition was -12.2% (inactive). With C=CCSc1nc(N)c2c(C)c(C)sc2n1 the growth inhibition was -14% (inactive). For COc1ccc(OCCSc2nc3ccccc3n2CC(=O)O)cc1, the growth inhibition was -5.21% (inactive). With Cc1nnc(SCC(=O)NCc2ccccc2)s1 the growth inhibition was -11.3% (inactive). With Clc1ccc(SCCCCn2ccnc2)cc1 the growth inhibition was -14.2% (inactive). For CC1(C)Oc2ccc3ccc(=O)oc3c2C(N2CCCCC2)C1O (stereo not given), the growth inhibition was -7.54% (inactive). With CSCCC(N=CC1=C(O)CC(C)(C)CC1=O)C(=O)O (stereo not given) the growth inhibition was 1.57% (inactive). With COc1ccc(C)cc1NC(=O)C1CCN(S(=O)(=O)c2cccc3cccnc23)CC1 the growth inhibition was -2.36% (inactive). In the case of CCOc1ccc(-c2nnc(SCC(=O)N3CCN(c4ccccc4)CC3)o2)cc1, the growth inhibition was 2.85% (inactive). For CCCOc1ccc2ccccc2c1/C=N/n1cnnc1, the growth inhibition was 6.62% (inactive). With O=C(Cn1cc2c(n1)CCCCC2)N1CCc2ccccc21 the growth inhibition was -4.38% (inactive). With CCn1cc(C(=O)N2CCOCC2)c(=O)c2cc(S(=O)(=O)N(C)C3CCCCC3)ccc21 the growth inhibition was -19.3% (inactive). In the case of COCCn1c(SCC(=O)Nc2ccc3c(c2)OCCO3)nc2c(c1=O)SC(C)C2 (stereo not given), the growth inhibition was -5.1% (inactive). In the case of CC(C)CCN(C)C1CCN(S(=O)(=O)c2ccc(F)cc2)CC1, the growth inhibition was 10.4% (inactive). For COc1ccccc1-n1c(=O)[nH]c2c(C(N)=O)nc(-c3cccnc3)nc21, the growth inhibition was -16.8% (inactive). For Cn1c(/C=N/n2cnnc2)nc2ccccc21, the growth inhibition was -2.04% (inactive). In the case of CN1CCN(CCCNC(=O)Cn2ncc3c4ccccc4n(C)c3c2=O)CC1, the growth inhibition was -28.7% (inactive). With CCOc1ccc(N(CC(=O)NCc2ccco2)S(=O)(=O)c2ccc(OC)c(OC)c2)cc1 the growth inhibition was -16.6% (inactive).
